The record followed here is ChEMBL document CHEMBL2331520, “Synthesis, surface tension properties and antibacterial activities of amphiphilic D-galactopyranose derivatives” (Eur J Med Chem, 2013).

The subject of series [1] is Staphylococcus aureus. The series is described as follows: Antibacterial activity against Staphylococcus aureus subsp aureus CIP 53.154 assessed as growth inhibition at 30 degC after 24 hrs by liquid broth dilution method. Type of series: functional. Conditions: CIP 53.154, 24 h. In a few lines: (§1)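 Strains kept at -80 °C in LB broth with 20% glycerol and grown from 1% (v/v) stock in nutritive broth (yeast extract 1 g/L, meat extract 2 g/L, peptone 5 g/L, NaCl 5 g/L) at 30 °C. Overnight culture adjusted to 0.5 McFarland (~1.5 × 10⁸ cfu/mL). Compound stock 1 g/L in DMSO, serially diluted in broth 1:2 to 1:512, mixed 1:1 with inoculum. Incubation 24 h, 150 rpm, 30 °C. OD600 read; MIC = lowest concentration with no OD increase in all replicates versus negative control.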
Background: Dilution methods test growth across graded concentrations, often in twofold steps.

Series [2] has as its system Mycolicibacterium smegmatis. The series is described as follows: Antibacterial activity against Mycobacterium smegmatis CIP 73.26 assessed as growth inhibition at 37 degC after 24 hrs by liquid broth dilution method. Type of series: functional. As to conditions: CIP 73.26, 24 h. In outline:
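Inoculum at 0.5 McFarland (~1.5 × 10⁸ cfu/mL). DMSO stock (1 g/L) serially diluted in the same medium 1:2 to 1:512. Shaken 24 h at 150 rpm, 37 °C. MIC = lowest concentration with no OD600 rise in any replicate versus negative control.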

Series [3] in a line: Gamma critical micelle concentration of the compound by wilhelmy method. The class given is physicochemical. In outline:
(§2)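 Wilhelmy plate method at 293 K. Concentrated solution added stepwise from a syringe into ultrapure water, stirred gently 30 s after each addition, then equilibrium surface tension read. Each value is the mean of at least three measurements (SD within ±1.5% of mean). Transducer precision 0.1 mN/m; platinum plate flame-cleaned. Surface tension plotted against molar concentration to give CMC and γCMC.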

The test system of series [4] is Sinorhizobium meliloti. The series is described as follows: Antibacterial activity against Sinorhizobium meliloti Rm1021 assessed as growth inhibition at 30 degC after 24 hrs by liquid broth dilution method. Type of series: functional. As to conditions: Rm1021, 24 h. In outline:
as §1

Series [5] relates to Citrobacter freundii. The series is described as follows: Antibacterial activity against Citrobacter freundii ATCC 6750 assessed as growth inhibition at 30 degC after 24 hrs by liquid broth dilution method. The class given is functional. As to conditions: ATCC 6750, 24 h. In a few lines:
as §1

Series [6] can be described thus: Critical micelle concentration of the compound by wilhelmy method. The class given is physicochemical. In a few lines:
as §2

In series [7] the test system is Escherichia coli. In words: Antibacterial activity against Escherichia coli ATCC 10536 assessed as growth inhibition at 30 degC after 24 hrs by liquid broth dilution method. The class given is functional. As to conditions: ATCC 10536, 24 h. In a few lines:
as §1

For series [8], the system named is Geobacillus stearothermophilus. In words: Antibacterial activity against Bacillus stearothermophilus ATTC 12980 assessed as growth inhibition at 30 degC after 24 hrs by liquid broth dilution method. Conditions: ATTC 12980, 24 h. The class given is functional. In a few lines:
as §1

Series [9] relates to Dickeya chrysanthemi. In words: Antibacterial activity against Erwinia chrysanthemi EC3937 assessed as growth inhibition at 30 degC after 24 hrs by liquid broth dilution method. As to conditions: EC3937, 24 h. Type of series: functional. In a few lines: as §1
The subject of series [10] is Pseudomonas aeruginosa. In words: Antibacterial activity against Pseudomonas aeruginosa CIP A22 assessed as growth inhibition at 30 degC after 24 hrs by liquid broth dilution method. Type of series: functional. As to conditions: CIP A22, 24 h. In outline: as §1
The subject of series [11] is Micrococcus luteus. In words: Antibacterial activity against Micrococcus luteus CIP 53.45 assessed as growth inhibition at 30 degC after 24 hrs by liquid broth dilution method. Type of series: functional. Conditions: CIP 53.45, 24 h. In outline: as §1
In series [12] the test system is Enterobacter cloacae. The series is described as follows: Antibacterial activity against Enterobacter cloacae ATCC 13047 assessed as growth inhibition at 30 degC after 24 hrs by liquid broth dilution method. The class given is functional. As to conditions: ATCC 13047, 24 h. In outline:
as §1

Regarding `CCCCCCCCOC[C@H]1O[C@H](O)[C@H](O)[C@@H](O)[C@H]1O`, the MIC in series [1], in [2], in [4], in series [5], in series [7] and in [8] was no less than 250 µg/mL each time. Besides, the MIC in series [9], in [10], in [11] and in series [12] was no less than 250 µg/mL in each case. This compound came in with a gammaCMC in series [3] of 28 mN/meter. The CMC in series [6] is given as 12 mmol/L.
